# Data from ChEMBL document CHEMBL1152649, “Synthesis, cytotoxicity and human telomerase inhibition activities of a series of 1,2-heteroannelated anthraquinones and anthra[1,2-d]imidazole-6,11-dione homologues” (2009).
# Experiments:
# Assay type in all cases: functional
# BT-549 [1] = assay: Growth inhibition of human BT549 cells
# Method in brief: (§1)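 NCI 60 cancer cell line screen run per the Developmental Therapeutics Program protocol. Dose–response curves were plotted against log10 drug concentration for each cell line within its subpanel, and mean graph midpoint values were calculated.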
# T47D = assay: Growth inhibition of human T47D cells
# Method in brief: (§2)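 Assayed in the NCI 60 human cancer cell line panel under the Developmental Therapeutics Program protocol. For each line, dose–response curves were plotted against log10 drug concentration. In the one-dose screen at 10^-5 M, growth was given as percent of untreated control cells, and mean graph midpoint values were averaged.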
# CCRF-CEM = assay: Growth inhibition of human CCRF-CEM cells; method in brief: as §1
# K562 = assay: Growth inhibition of human K562 cells; method in brief: as §1
# [2] = Growth inhibition of human […] cells; method in brief: as §2
# SR = assay: Growth inhibition of human SR cells; method in brief: as §2
# A549 = assay: Growth inhibition of human A549 cells; method in brief: as §1
# EKVX = assay: Growth inhibition of human EKVX cells; method in brief: as §1
# HOP-62 = assay: Growth inhibition of human HOP62 cells; method in brief: as §1
# NCI-H322M = assay: Growth inhibition of human NCI-H322M cells; method in brief: as §1
# NCI-H460 = assay: Growth inhibition of human NCI-H460 cells; method in brief: as §1
# NCI-H522 = assay: Growth inhibition of human NCI-H522 cells; method in brief: as §1
# HCT-116 = assay: Growth inhibition of human HCT116 cells; method in brief: as §1
# HT-29 = assay: Growth inhibition of human HT-29 cells; method in brief: as §1
# SW-620 = assay: Growth inhibition of human SW620 cells; method in brief: as §2
# SF-295 = assay: Growth inhibition of human SF295 cells; method in brief: as §2
# SF-539 = assay: Growth inhibition of human SF539 cells; method in brief: as §2
# SNB-19 = assay: Growth inhibition of human SNB19 cells; method in brief: as §2
# SNB-75 = assay: Growth inhibition of human SNB75 cells; method in brief: as §2
# U-251 = assay: Growth inhibition of human U251 cells; method in brief: as §2
# Malme-3M = assay: Growth inhibition of human MALME-3M cells; method in brief: as §1
# M14 = assay: Growth inhibition of human M14 cells; method in brief: as §1
# MDA-MB-435 = assay: Growth inhibition of human MDA-MB-435 cells; method in brief: as §1
# SK-MEL-5 = assay: Growth inhibition of human SK-MEL-5 cells; method in brief: as §2
# UACC-257 = assay: Growth inhibition of human UACC257 cells; method in brief: as §2
# UACC-62 = assay: Growth inhibition of human UACC62 cells; method in brief: as §2
# IGROV-1 = assay: Growth inhibition of human IGROV1 cells; method in brief: as §1
# OVCAR-4 = assay: Growth inhibition of human OVCAR4 cells; method in brief: as §1
# OVCAR-5 = assay: Growth inhibition of human OVCAR5 cells; method in brief: as §1
# NCI/ADR-RES = assay: Growth inhibition of human NCI/ADR-RES cells; method in brief: as §1
# 786-0 = assay: Growth inhibition of human 786-0 cells; method in brief: as §1
# A498 = assay: Growth inhibition of human A498 cells; method in brief: as §1
# CAKI-1 = assay: Growth inhibition of human Caki1 cells; method in brief: as §1
# RXF 393 = assay: Growth inhibition of human RXF393 cells; method in brief: as §2
# SN12C = assay: Growth inhibition of human SN12C cells; method in brief: as §2
# TK-10 = assay: Growth inhibition of human TK10 cells; method in brief: as §2
# DU-145 = assay: Growth inhibition of human DU145 cells; method in brief: as §1
# MCF7 = assay: Growth inhibition of human MCF7 cells; method in brief: as §1
# BT-549 [3] = assay: Antiproliferative activity against human BT549 cells assessed as cell growth at 10 uM; settings: read-out: Activity
# Method in brief: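 NCI 60 cell line panel, single-dose screen (10^-5 M) run by the developmental therapeutics program protocol. Results are given as growth percent of treated cells relative to untreated control cells for each line.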
# [4] = read-out: LC50 (the source's name)
smiles,measurement,setting,value
CCc1nc2ccc3c(c2[nH]1)C(=O)c1ccccc1C3=O,GI50,BT-549 [1],9.3 µM
same,TGI,BT-549 [1],> 100 µM
same,GI50,T47D,3.3 µM
same,TGI,T47D,> 100 µM
same,GI50,CCRF-CEM,16.5 µM
same,TGI,CCRF-CEM,> 100 µM
same,CC50,CCRF-CEM; [4],> 100 µM
same,GI50,K562,> 100 µM
same,TGI,K562,> 100 µM
same,GI50,[2],4.16 µM
same,TGI,[2],> 100 µM
same,CC50,[2]; [4],> 100 µM
same,GI50,SR,6.71 µM
same,TGI,SR,> 100 µM
same,CC50,SR; [4],> 100 µM
same,GI50,A549,28.5 µM
same,TGI,A549,> 100 µM
same,CC50,A549; [4],> 100 µM
same,GI50,EKVX,4.6 µM
same,TGI,EKVX,> 100 µM
same,CC50,EKVX; [4],> 100 µM
same,GI50,HOP-62,32.2 µM
same,TGI,HOP-62,> 100 µM
same,CC50,HOP-62; [4],> 100 µM
same,GI50,NCI-H322M,4.87 µM
same,TGI,NCI-H322M,> 100 µM
same,CC50,NCI-H322M; [4],> 100 µM
same,GI50,NCI-H460,5.27 µM
same,TGI,NCI-H460,> 100 µM
same,CC50,NCI-H460; [4],> 100 µM
same,GI50,NCI-H522,28.3 µM
same,TGI,NCI-H522,> 100 µM
same,CC50,NCI-H522; [4],> 100 µM
same,GI50,HCT-116,5.9 µM
same,TGI,HCT-116,> 100 µM
same,CC50,HCT-116; [4],> 100 µM
same,GI50,HT-29,16.1 µM
same,TGI,HT-29,> 100 µM
same,CC50,HT-29; [4],> 100 µM
same,GI50,SW-620,19.8 µM
same,TGI,SW-620,> 100 µM
same,CC50,SW-620; [4],> 100 µM
same,GI50,SF-295,4.15 µM
same,TGI,SF-295,> 100 µM
same,CC50,SF-295; [4],> 100 µM
same,GI50,SF-539,11.7 µM
same,TGI,SF-539,> 100 µM
same,CC50,SF-539; [4],> 100 µM
same,GI50,SNB-19,18.1 µM
same,TGI,SNB-19,> 100 µM
same,CC50,SNB-19; [4],> 100 µM
same,GI50,SNB-75,62.5 µM
same,TGI,SNB-75,> 100 µM
same,CC50,SNB-75; [4],> 100 µM
same,GI50,U-251,16.3 µM
same,TGI,U-251,> 100 µM
same,CC50,U-251; [4],> 100 µM
same,GI50,Malme-3M,8.55 µM
same,TGI,Malme-3M,> 100 µM
same,CC50,Malme-3M; [4],> 100 µM
same,GI50,M14,7.42 µM
same,TGI,M14,> 100 µM
same,CC50,M14; [4],> 100 µM
same,GI50,MDA-MB-435,30.3 µM
same,TGI,MDA-MB-435,> 100 µM
same,CC50,MDA-MB-435; [4],> 100 µM
same,GI50,SK-MEL-5,12.7 µM
same,TGI,SK-MEL-5,59.1 µM
same,CC50,SK-MEL-5; [4],> 100 µM
same,GI50,UACC-257,47.2 µM
same,TGI,UACC-257,> 100 µM
same,CC50,UACC-257; [4],> 100 µM
same,GI50,UACC-62,8.09 µM
same,TGI,UACC-62,> 100 µM
same,CC50,UACC-62; [4],> 100 µM
same,GI50,IGROV-1,1.54 µM
same,TGI,IGROV-1,14.8 µM
same,CC50,IGROV-1; [4],> 100 µM
same,GI50,OVCAR-4,25.7 µM
same,TGI,OVCAR-4,> 100 µM
same,CC50,OVCAR-4; [4],> 100 µM
same,GI50,OVCAR-5,77.4 µM
same,TGI,OVCAR-5,> 100 µM
same,CC50,OVCAR-5; [4],> 100 µM
same,GI50,NCI/ADR-RES,18.9 µM
same,TGI,NCI/ADR-RES,> 100 µM
same,CC50,NCI/ADR-RES; [4],> 100 µM
same,GI50,786-0,43.6 µM
same,TGI,786-0,> 100 µM
same,CC50,786-0; [4],> 100 µM
same,GI50,A498,> 100 µM
same,TGI,A498,> 100 µM
same,CC50,A498; [4],> 100 µM
same,GI50,CAKI-1,1.17 µM
same,TGI,CAKI-1,> 100 µM
same,CC50,CAKI-1; [4],> 100 µM
same,GI50,RXF 393,6.95 µM
same,TGI,RXF 393,> 100 µM
same,CC50,RXF 393; [4],> 100 µM
same,GI50,SN12C,13.6 µM
same,TGI,SN12C,> 100 µM
same,CC50,SN12C; [4],> 100 µM
same,GI50,TK-10,12.1 µM
same,TGI,TK-10,> 100 µM
same,CC50,TK-10; [4],> 100 µM
same,GI50,DU-145,9.43 µM
same,TGI,DU-145,> 100 µM
same,CC50,DU-145; [4],> 100 µM
same,GI50,MCF7,13 µM
same,TGI,MCF7,> 100 µM
same,CC50,MCF7; [4],> 100 µM
Cc1ccc(-c2nc3ccc4c(c3[nH]2)C(=O)c2ccccc2C4=O)cc1,growth at 10 µM,BT-549 [3],94.1%
